From PubChem BioAssay
Only a selection was taken, and hits are over-represented in it overall.
RORA inh = inhibitors of human nuclear receptor RORA; 0.43% of 65,000 active; P35398; AID 561; CHO-K1 Gal4-RORA LBD luciferase reporter, luminescence; inhibition, % at 10 µM;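 active means inhibition above the mean of all tested compounds plus 3 SD, cut at about 52% in these data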
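Test system: CHO-K1 cells with Gal4-hRORA LBD fusion and pG5-luc reporter / Compound: single concentration per compound, 10 µM final / Schedule: 20 h compound treatment, 37 °C / Signal: luminescence from basal luciferase reporter expression / Read-out: % inhibition / Control set: mock-transfected cells as 100%, +RORA DMSO cells as 0% / Replicates: tested once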
Numbers stand for hits; – = inactive.

SMILES	RORA inh
O=C(C1CCCO1)N1CCC2(CC1)OCCO2 (stereo unspecified)	–
Cc1ccc(S(=O)(=O)N(C)CCCC(=O)N2CCN(c3ccccn3)CC2)cc1	–
Cc1cccc(NC2=NCCCS2)c1C	–
Cn1c2ccccc2c2c(C(=O)N3CCC4(CC3)OCCO4)cn(C3CCCCC3)c(=O)c21	–
O=c1[nH]c2ccccc2n1CCCN1CCC(n2c(=O)[nH]c3cc(Cl)ccc32)CC1	–
CN(C(=O)c1ccco1)C1(c2ccccc2Cl)CCCCC1=O (stereo unspecified)	–
O=C(C1CC(c2ccc(Cl)c(Cl)c2)=NO1)N1CCC2(CC1)OCCO2 (stereo unspecified)	–
COc1cccc(OC)c1C1=NCC(=O)Nc2c1oc1ccc(Br)cc21	62
CCn1nc(-c2ccccc2)nc2c(=O)n(C)c(=O)nc1-2	93
CCCNC(=O)N1C2CCC1CC(O)(c1cccnc1)C2 (stereo unspecified)	–
